Reference: ChEMBL document CHEMBL3120060, “Synthesis, in vitro anticancer evaluation and in silico studies of novel imidazo[2,1-b]thiazole derivatives bearing pyrazole moieties” (2014)

Key:
Assay type in all cases: functional
HL-60(TB) = assay: Cytotoxicity against human HL-60(TB) cells assessed as cell growth at 10 uM after 48 hrs by SRB assay; conditions: HL-60, 48 h, read-out: Activity
Summary of the method: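 NCI-60 single-dose screen: cells grown in RPMI 1640 with 5% FBS and 2 mM L-glutamine, plated at 5000–40,000 cells/well, preincubated 24 h at 37 °C, 5% CO2. Compound dissolved in DMSO, tested at 10^-5 M for 48 h. Cells TCA-fixed, sulforhodamine B stained. Growth expressed as percent of untreated control, referenced to time-zero plates.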

MDA-MB-468 = assay: Cytotoxicity against human MDA-MB-468 cells assessed as cell growth at 10 uM after 48 hrs by SRB assay; conditions: MDA-MB-468, 48 h, read-out: Activity
Summary of the method: (§1)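 NCI-60 single-dose screen. Cell lines grown in RPMI 1640 with 5% FBS and 2 mM L-glutamine, plated at 5000–40,000 cells/well according to doubling time, then preincubated 24 h at 37 °C in 5% CO2. Compounds dissolved in DMSO, tested at 10^-5 M for 48 h. Adherent cells fixed with cold TCA (10% final) and stained with 0.4% SRB in 1% acetic acid. Growth expressed as percent of untreated control.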

MDA-MB-231 = assay: Cytotoxicity against human MDA-MB-231 cells assessed as cell growth at 10 uM after 48 hrs by SRB assay; conditions: MDA-MB-231, 48 h, read-out: Activity; summary of the method: as §1
MCF7 = assay: Cytotoxicity against human MCF7 cells assessed as cell growth at 10 uM after 48 hrs by SRB assay; conditions: MCF7, 48 h, read-out: Activity; summary of the method: as §1
U-251 = assay: Cytotoxicity against human U251 cells assessed as cell growth at 10 uM after 48 hrs by SRB assay; conditions: U-251, 48 h, read-out: Activity
Summary of the method: (§2)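 NCI-60 single-dose screen at 10^-5 M. Adherent lines are grown in RPMI 1640 with 5% FBS and 2 mM L-glutamine, seeded at 5000–40,000 cells/well by doubling time, and preincubated 24 h at 37 °C in 5% CO2. Drug is added from DMSO stock diluted in medium, then 48 h. Cells are fixed in cold TCA (final 10%) for 60 min and stained with 0.4% SRB in 1% acetic acid. Growth is expressed as % of untreated control using time-zero plates.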

[1] = Cytotoxicity against human UO31 cells assessed as cell growth at 10 uM after 48 hrs by SRB assay; conditions: UO-31, 48 h, read-out: Activity; summary of the method: as §2
SNB-19 = assay: Cytotoxicity against human SNB19 cells assessed as cell growth at 10 uM after 48 hrs by SRB assay; conditions: SNB-19, 48 h, read-out: Activity; summary of the method: as §1
A498 = assay: Cytotoxicity against human A498 cells assessed as cell growth at 10 uM after 48 hrs by SRB assay; conditions: A498, 48 h, read-out: Activity; summary of the method: as §1
ACHN = assay: Cytotoxicity against human ACHN cells assessed as cell growth at 10 uM after 48 hrs by SRB assay; conditions: read-out: Activity; summary of the method: as §1
SK-MEL-2 = assay: Cytotoxicity against human SK-MEL-2 cells assessed as cell growth at 10 uM after 48 hrs by SRB assay; conditions: SK-MEL-2, 48 h, read-out: Activity; summary of the method: as §1
RXF 393 = assay: Cytotoxicity against human RXF393 cells assessed as cell growth at 10 uM after 48 hrs by SRB assay; conditions: RXF 393, 48 h, read-out: Activity; summary of the method: as §1
SK-MEL-5 = assay: Cytotoxicity against human SK-MEL-5 cells assessed as cell growth at 10 uM after 48 hrs by SRB assay; conditions: SK-MEL-5, 48 h, read-out: Activity; summary of the method: as §1
NCI-H23 = assay: Cytotoxicity against human NCI-H23 cells assessed as cell growth at 10 uM after 48 hrs by SRB assay; conditions: NCI-H23, 48 h, read-out: Activity; summary of the method: as §1
OVCAR-3 = assay: Cytotoxicity against human OVCAR3 cells assessed as cell growth at 10 uM after 48 hrs by SRB assay; conditions: OVCAR-3, 48 h, read-out: Activity; summary of the method: as §1
[2] = Cytotoxicity against human UACC257 cells assessed as cell growth at 10 uM after 48 hrs by SRB assay; conditions: UACC-257, 48 h, read-out: Activity; summary of the method: as §2
HOP-62 = assay: Cytotoxicity against human HOP62 cells assessed as cell growth at 10 uM after 48 hrs by SRB assay; conditions: HOP-62, 48 h, read-out: Activity; summary of the method: as §1
IGROV-1 = assay: Cytotoxicity against human IGROV1 cells assessed as cell growth at 10 uM after 48 hrs by SRB assay; conditions: IGROV-1, 48 h, read-out: Activity; summary of the method: as §1
BT-549 = assay: Cytotoxicity against human BT549 cells assessed as cell growth at 10 uM after 48 hrs by SRB assay; conditions: BT-549, 48 h, read-out: Activity; summary of the method: as §1
HCT-15 = assay: Cytotoxicity against human HCT15 cells assessed as cell growth at 10 uM after 48 hrs by SRB assay; conditions: HCT-15, 48 h, read-out: Activity; summary of the method: as §1
[3] = Cytotoxicity against human Hs578T cells assessed as cell growth at 10 uM after 48 hrs by SRB assay; conditions: Hs-578T, read-out: Activity; summary of the method: as §1
SR = assay: Cytotoxicity against human SR cells assessed as cell growth at 10 uM after 48 hrs by SRB assay; conditions: read-out: Activity
Summary of the method: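 Leukemia line, NCI-60 single-dose screen at 10^-5 M. Cells are grown in RPMI 1640 with 5% FBS and 2 mM L-glutamine, plated by doubling time, and preincubated 24 h at 37 °C with 5% CO2. After 48 h drug exposure, settled cells are fixed with 80% TCA (final 16%) and stained with SRB. Percent growth is calculated against untreated control and time-zero plates.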

HT-29 = assay: Cytotoxicity against human HT-29 cells assessed as cell growth at 10 uM after 48 hrs by SRB assay; conditions: HT-29, 48 h, read-out: Activity; summary of the method: as §1
K562 = assay: Cytotoxicity against human K562 cells assessed as cell growth at 10 uM after 48 hrs by SRB assay; conditions: K562, 48 h, read-out: Activity; summary of the method: as §1
M14 = assay: Cytotoxicity against human M14 cells assessed as cell growth at 10 uM after 48 hrs by SRB assay; conditions: M14, 48 h, read-out: Activity; summary of the method: as §1
786-0 = assay: Cytotoxicity against human 786-0 cells assessed as cell growth at 10 uM after 48 hrs by SRB assay; conditions: 786-0, 48 h, read-out: Activity; summary of the method: as §1
UACC-62 = assay: Cytotoxicity against human UACC62 cells assessed as cell growth at 10 uM after 48 hrs by SRB assay; conditions: UACC-62, 48 h, read-out: Activity; summary of the method: as §2

Row | SMILES | growth at 10 µM (HL-60(TB)) [%] | growth at 10 µM (MDA-MB-468) [%] | growth at 10 µM (MDA-MB-231) [%] | growth at 10 µM (MCF7) [%] | growth at 10 µM (U-251) [%] | growth at 10 µM [1] [%] | growth at 10 µM (SNB-19) [%] | growth at 10 µM (A498) [%] | growth at 10 µM (ACHN) [%] | growth at 10 µM (SK-MEL-2) [%] | growth at 10 µM (RXF 393) [%] | growth at 10 µM (SK-MEL-5) [%] | growth at 10 µM (NCI-H23) [%] | growth at 10 µM (OVCAR-3) [%] | growth at 10 µM [2] [%] | growth at 10 µM (HOP-62) [%] | growth at 10 µM (IGROV-1) [%] | growth at 10 µM (BT-549) [%] | growth at 10 µM (HCT-15) [%] | growth at 10 µM [3] [%] | further results
1 | O=C1CN2C(c3ccccc3)=CSC2=N1 | 114 | 106 | 96.7 | 88.5 | 93.9 | 61.3 | 99.7 | 111 | 97.9 | 114 | 102 | 99.8 | 94.9 | 111 | 103 | 93.6 | 104 | 112 | 95.9 | 103 | growth at 10 µM (SR): 86%; growth at 10 µM (HT-29): 109%; growth at 10 µM (K562): 88.8%; growth at 10 µM (M14): 99.9%; growth at 10 µM (786-0): 104%; growth at 10 µM (UACC-62): 90.3%
2 | Cc1ccc(-c2csc3nc(N4NC(=O)CC4=O)cn23)cc1 | 107 | 106 | 104 | 93.9 | 98.1 | 74.7 | 102 | 98 | 90.5 | 116 | 101 | 95.9 | 96.9 | 113 | 109 | 105 | 105 | 113 | 100 | 107 | growth at 10 µM (SR): 84.4%; growth at 10 µM (HT-29): 111%; growth at 10 µM (K562): 94.7%; growth at 10 µM (M14): 105%; growth at 10 µM (786-0): 103%; growth at 10 µM (UACC-62): 91.8%
3 | CC1=NN(c2cn3c(-c4ccccc4)csc3n2)C(=O)C1 | 89.2 | 114 | 89.9 | 89.6 | 90.7 | 59 | 90.8 | 96.6 | 91.2 | 102 | 109 | 102 | 91.6 | 99.8 | 102 | 95.3 | 88 | 89.7 | 96.7 | 106 | growth at 10 µM (SR): 84.5%; growth at 10 µM (HT-29): 106%; growth at 10 µM (K562): 83.4%; growth at 10 µM (M14): 100%; growth at 10 µM (786-0): 96.6%; growth at 10 µM (UACC-62): 91.1%
4 | O=C1CC(=O)N(c2cn3c(-c4ccccc4)csc3n2)N1 | 120 | 102 | 85.7 | 85.8 | 84.2 | 59.6 | 91 | 78.4 | 81.5 | 102 | 89.7 | 89.6 | 91.5 | 99 | 97.6 | 85.9 | 91.5 | 97.6 | 91.2 | 101 | growth at 10 µM (SR): 83%; growth at 10 µM (HT-29): 104%; growth at 10 µM (K562): 94.2%; growth at 10 µM (M14): 101%; growth at 10 µM (786-0): 104%; growth at 10 µM (UACC-62): 85%
5 | CC1=NN(c2cn3c(-c4ccc(Cl)cc4)csc3n2)C(=O)C1 | 92.5 | 97.9 | 96.5 | 93.5 | 91.7 | 80.9 | 88 | 74.1 | 89.1 | 104 | 104 | 92.4 | 92 | 106 | 94.9 | 97.5 | 99.3 | 101 | 88.7 | 101 | growth at 10 µM (SR): 73.3%; growth at 10 µM (HT-29): 85.7%; growth at 10 µM (K562): 71.4%; growth at 10 µM (M14): 96.2%; growth at 10 µM (786-0): 94.1%; growth at 10 µM (UACC-62): 81.9%
